# Assay outcomes deposited in PubChem BioAssay by Johns Hopkins Ion Channel Center.
# The list is not random: actives were taken first. Their share in the collection is about 2.3%.
# TRPC6 act = activates the mouse TRPC6 cation channel | HEK293-TRPC6 membrane potential dye fluorescence; stronger effect = higher value | AID 2550 | hit rate 0.13% among 310,000 | Q61143 | B-score at 10 µM;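 active = B-score of the integrated fluorescence ratio above library mean plus 3 SD, and starting fluorescence ratio within library mean plus 5 SD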;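 also: higher score means more depolarization so channel activation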
# Target sequence (Q61143 whole entry, looked up): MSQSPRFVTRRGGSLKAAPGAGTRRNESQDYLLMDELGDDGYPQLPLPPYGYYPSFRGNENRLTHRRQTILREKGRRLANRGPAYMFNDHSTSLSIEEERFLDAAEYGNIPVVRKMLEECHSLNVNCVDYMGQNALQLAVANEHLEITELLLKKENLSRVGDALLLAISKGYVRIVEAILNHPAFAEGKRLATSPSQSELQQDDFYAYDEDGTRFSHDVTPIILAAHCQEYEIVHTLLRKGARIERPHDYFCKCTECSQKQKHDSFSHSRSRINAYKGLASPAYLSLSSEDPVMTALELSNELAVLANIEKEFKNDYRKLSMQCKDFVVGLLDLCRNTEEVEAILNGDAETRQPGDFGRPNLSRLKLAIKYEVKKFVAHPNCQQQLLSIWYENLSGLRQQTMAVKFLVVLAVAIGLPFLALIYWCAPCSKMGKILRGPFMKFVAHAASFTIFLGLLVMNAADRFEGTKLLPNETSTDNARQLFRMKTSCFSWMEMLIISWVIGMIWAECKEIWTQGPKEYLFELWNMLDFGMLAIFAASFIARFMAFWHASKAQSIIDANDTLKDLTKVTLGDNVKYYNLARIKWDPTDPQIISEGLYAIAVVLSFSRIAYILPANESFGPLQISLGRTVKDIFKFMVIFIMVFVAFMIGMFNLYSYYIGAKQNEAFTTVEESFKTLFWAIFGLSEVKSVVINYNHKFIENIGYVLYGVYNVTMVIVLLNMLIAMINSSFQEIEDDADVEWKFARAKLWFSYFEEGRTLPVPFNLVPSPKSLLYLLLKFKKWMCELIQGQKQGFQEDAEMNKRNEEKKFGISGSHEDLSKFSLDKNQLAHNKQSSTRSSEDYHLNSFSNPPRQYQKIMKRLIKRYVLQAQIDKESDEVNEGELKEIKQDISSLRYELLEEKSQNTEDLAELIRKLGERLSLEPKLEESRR
# TRPC6 inh = blocks the mouse TRPC6 cation channel | HEK293-TRPC6, membrane potential dye, ACh-evoked depolarization; stronger effect = lower value | Q61143 | AID 2553 | hit rate 1.1% among 310,000 | B-score at 10 µM;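 active = B-score under library mean minus 3 SD, initial fluorescence not abnormally high, positive integrated signal ratio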;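 also: B-score derived from integrated fluorescence ratio over the kinetic read; more negative B-score means stronger inhibition of depolarization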
# TRPC4 agonist = activators of mouse TRPC4 channel; hit rate 0.49% among 310,000; Q9QUQ5; B-score at 10 µM; AID 2237; HEK293 TRPC4beta/mu-opioid, Fluo4 calcium fluorescence; stronger effect = higher value;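 active = B-score above 5 SD of library B-scores, and initial fluorescence ratio not above library mean plus 5 SD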;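 also: positive B-score marks a calcium rise read as TRPC4 activation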
#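 Assay system: HEK293 cells stably co-expressing mouse TRPC4beta and mu-opioid receptor / Timing: Fluo4 dye loading 45 min at room temperature, 110 s recording / Signal: Fluo4 calcium-sensitive dye fluorescence, kinetic, 1 Hz baseline / Read-out: integrated baseline-normalised fluorescence ratio, converted to per-well B score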
# TRPC4 block = blocks the mouse TRPC4 cation channel. AID 2247. Q9QUQ5. HEK293 TRPC4beta/mu-opioid, DAMGO-evoked Fluo4 calcium flux; stronger effect = lower value. B-score at 10 µM. hit rate 0.39% among 300,000;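 active = B-score over 3 SD under the library average, no early fluorescence shift, positive overall ratio signal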
#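 Material: HEK293 cells with stable TRPC4beta plus mu-opioid receptor expression / Probe or stimulus: DAMGO in two steps, submaximal then maximal / Compound: single concentration per test compound / Technique: kinetic Fluo4 fluorescence imaging of calcium influx / Read-out: per-well B score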
# TRPC4 PAM = allosterically enhances the mouse TRPC4 cation channel | HEK293 TRPC4beta/mu-opioid, DAMGO EC20, Fluo-4 Ca2+ flux; stronger effect = higher value | hit rate 0.42% among 310,000 | Q9QUQ5 | AID 2227 | B-score at 10 µM;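 active = B-score of calcium response area above 5 SD of library B-scores, with initial fluorescence ratio within 5 SD of library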
# A number is an active result; 0 = inactive.
SMILES,TRPC6 act,TRPC6 inh,TRPC4 agonist,TRPC4 block,TRPC4 PAM
CC1CCN(CCc2nc3cc(NS(=O)(=O)c4ccc(F)cc4)ccc3n2C)CC1,0,0,0,0,15
COP(=O)(OC)c1nc(-c2cccc3ccccc23)oc1N1CCCCC1,0,0,0,0,0
COC(=O)C1C(c2ccccc2)C(C(=O)N2CCN(C)CC2)C1c1ccccc1 (stereo unspecified),0,0,64,0,0
NC(=O)CCn1c(C(=O)c2cc(Cl)c(N)c(Cl)c2)c2ccccc2[n+]1[O-],0,0,0,0,0
Cc1cccn2c(=O)c(/C=N/O)c(N3CCCC3)nc12,0,0,0,-8,0
O=C1OCCN1CCNCc1cn(-c2ccc(F)cc2)nc1-c1ccccc1Cl,0,0,0,0,0
COc1ccc(-n2c(C)cc(C(=O)Cn3nnc4ccccc4c3=O)c2C)cc1,0,0,0,0,0
CCc1cc(=O)oc2cc(C)cc(OCC(=O)NC3CC3)c12,0,0,0,0,0
O=c1c2cc(Br)ccc2nc(-c2ccc([N+](=O)[O-])cc2)n1O,0,0,81,0,0
CCc1ccc2nc(N=C(N)N)nc(C)c2c1,0,0,0,-8,0
COc1ccc(Cn2c(=O)c3c(nc(NCCO)n3C)n(C)c2=O)cc1,0,0,0,0,12
CCn1c(N2CCN(C(=S)Nc3ccc(OC)cc3)CC2)nc2ccccc21,0,0,52,0,0
O=C1CC2(CCN(S(=O)(=O)c3ccccc3F)CC2)Oc2ccccc21,0,0,0,0,30
Cc1cccc(-n2nc(C)c3c(C(=O)O)cc(-c4cccs4)nc32)c1,0,0,0,-6,0
Cc1ccc(CN2CCN(/N=C/C=C/c3ccccc3[N+](=O)[O-])CC2)cc1,0,0,0,0,14
CC(=O)N1CCN(c2ccc(OC[C@H]3CO[C@](Cn4ccnc4)(c4ccc(Cl)cc4Cl)O3)cc2)CC1,0,0,52,0,0
COc1cc(C2N(c3ccc(Cl)cc3)C(=O)C3CCCN32)cc(OC)c1OC (stereo unspecified),0,0,0,0,0
CC(C)(C)CC(C)(C)NCC(O)COc1ccc2c(c1)CCC2 (stereo unspecified),0,0,0,-6,0
CCN(CC)CCOC(=O)C1(c2ccccc2)CCOCC1,0,0,60,0,0
CCOc1ccc(NC(=O)[C@H](Cc2ccccc2)NC(=O)C2CCNCC2)cc1,0,0,0,0,0
CCNC(=O)OCC(CC)NC(=O)OCC(C)C (stereo unspecified),0,0,0,0,0
COc1cc(CNC2CCCC2)c(Br)cc1OC1CCCC1,0,0,0,-7,0
c1ccc(-c2nn3c(C4CCCCC4)nnc3s2)nc1,0,0,0,0,0
Cc1c(C(=O)OCCOc2ccc(Br)cc2)sc(=S)n1C,0,0,0,0,11
O=C1OC(N2CCN(C/C=C/c3ccccc3)CC2)c2ccccc21 (stereo unspecified),0,0,83,0,0
SMILES,TRPC6 act,TRPC6 inh,TRPC4 agonist,TRPC4 block,TRPC4 PAM
O=C(NCC1CCCO1)C1c2ccccc2C(=O)N1C1CCCCCCC1 (stereo unspecified),0,0,0,0,0
CN(C)/C=C/C(=O)c1ccc(Oc2ccccc2)cc1,0,0,0,0,0
CCN(CC)CCCNC(=O)CN1N=C(c2ccc(OC)cc2)CCC1=O,0,0,0,0,0
Cc1cc(=O)[nH]c(-c2ccccc2OC(F)(F)F)n1,0,0,0,0,0
Cc1cc(C)n(C(=O)CNC(=O)c2cccc(Cl)c2)n1,0,0,0,0,0
CCCCc1nc2ccccc2c(NC(=O)CNC(C)(C)C)c1CCC,0,0,0,0,0
CCN1CCN(c2ccc(S(=O)(=O)N3CCCCC3)cc2NC(=O)Cc2ccc(OC)cc2)CC1,0,0,63,0,0
CCNc1c(NS(=O)(=O)c2ccc(Cl)s2)c(=O)oc2ccccc12,0,0,0,0,0
Cc1cccc(N2CCN(Cc3ccoc3)CC2)c1C,0,0,0,-5,0
N#Cc1ccc(-c2nc3ccc(Br)cc3c(=O)n2O)cc1,0,0,0,0,0
Cc1cccc(OCC(=O)O/N=C(\N)c2ccncc2)c1,0,0,0,0,0
O=C(Nc1ccccn1)Nc1ccccc1Cl,0,0,0,0,0
CCOC(=O)C1(CC2CCCCO2)CCN(Cc2c(C)cc(C)cc2-n2cccn2)CC1 (stereo unspecified),0,0,106,0,0
CCCCNC(=O)CC1NCCNC1=O (stereo unspecified),0,0,0,0,0
Clc1ccc(OCc2nn3c(C4CCCCC4)nnc3s2)cc1,0,0,0,0,13
Cc1c(Cl)cccc1NC(=O)CNc1ccccc1F,0,0,0,0,0
CCOC(=O)c1c(NC(=O)CSc2ncn[nH]2)sc(C(C)=O)c1C,0,0,0,0,0
OCC1(CCCc2ccccc2)CCN(Cc2cnc(N3CCOCC3)s2)CC1,0,0,46,0,0
Cc1ccc(C)c(OCCCN2CCCC2)c1,0,0,0,0,11
Cc1ccccc1N(C(=O)CNC(=O)c1ccco1)C(C(=O)NC1CCCCC1)c1cccnc1 (stereo unspecified),0,0,0,0,0
O=C(O)c1cccc(S(=O)(=O)N2CCN(C(c3ccccc3)c3ccccc3)CC2)c1,0,0,0,-9,0
CC1CCN(CCCNC(=O)c2cn(C)c3ccc(S(=O)(=O)N4CCCC4)cc3c2=O)CC1,0,0,0,0,0
Cc1ccc2oc(C(=O)N3CCC(O)(c4ccccc4)CC3)c(C)c2c1,0,0,0,0,15
O=C(NC(=O)c1ccccc1)Nc1ccc(Cl)cn1,0,0,0,0,0
Cc1ccc(NC(=S)NC2CC3CCCC(C2)N3Cc2cccs2)cc1 (stereo unspecified),0,0,48,0,0
SMILES,TRPC6 act,TRPC6 inh,TRPC4 agonist,TRPC4 block,TRPC4 PAM
Cc1c(N2C(=O)/C(=C\C3CC=CCC3)SC2=S)c(=O)n(-c2ccccc2)n1C (stereo unspecified),0,0,0,0,17
CCCc1nc(SC2CCCC2)c2c(=O)n(C)c(=O)n(C)c2n1,0,0,0,-5,0
CCOC(=O)C1CCCN(CCC(=O)Nc2ccc(Br)c(C)c2)C1 (stereo unspecified),0,0,0,0,0
CC1=C(C(=O)NCc2ccccn2)C2(CCC(C)CC2)OC1=O (stereo unspecified),0,0,0,0,0
O=C(COc1ccc2ccccc2c1)NNC(=O)Nc1ccccc1F,0,0,0,0,0
COc1cc2c(cc1OC)C(c1ccc(-c3ccc(Cl)c(Cl)c3)o1)=NCC2,0,0,0,0,0
COc1cc(CNCCc2ccc(F)cc2)ccc1OCc1ccc(Cl)nc1,0,0,0,-6,0
